Screening results as filed in PubChem.
Tb hexokinase = T. brucei hexokinase 1 inhibition. recombinant TbHK1, G6PDH-coupled NADH A340. inhibition, % at 10 µM. 220,000 tested, 0.11% active;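 active = inhibition of 50% or more in the single-dose primary screen; inactive = inhibition below 50%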
G6PDH counter = inhibits Leuconostoc G6PDH, flagging false hits in G6PDH-based assays; Purified L. mesenteroides G6PDH, diaphorase/resazurin coupled fluorescence, 45 min; inhibition, % at 5 µM; 200,000 tested, 0.12% active; AID 1020; in the data active = inhibition above about 50%
HKDC1 inh = HKDC1 (human) hexokinase inhibition | Q2TB90 | recombinant HKDC1, G6PDH/diaphorase resazurin coupled fluorescence | 340,000 tested, 0.16% active | inhibition, % at 20 µM;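 active = inhibition above about 35% when tested at 20 µM, limit read from the data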;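 note: plate controls were DMSO wells with enzyme for no effect and DMSO wells lacking enzyme for full effect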
Target sequence (Q2TB90 whole entry, looked up): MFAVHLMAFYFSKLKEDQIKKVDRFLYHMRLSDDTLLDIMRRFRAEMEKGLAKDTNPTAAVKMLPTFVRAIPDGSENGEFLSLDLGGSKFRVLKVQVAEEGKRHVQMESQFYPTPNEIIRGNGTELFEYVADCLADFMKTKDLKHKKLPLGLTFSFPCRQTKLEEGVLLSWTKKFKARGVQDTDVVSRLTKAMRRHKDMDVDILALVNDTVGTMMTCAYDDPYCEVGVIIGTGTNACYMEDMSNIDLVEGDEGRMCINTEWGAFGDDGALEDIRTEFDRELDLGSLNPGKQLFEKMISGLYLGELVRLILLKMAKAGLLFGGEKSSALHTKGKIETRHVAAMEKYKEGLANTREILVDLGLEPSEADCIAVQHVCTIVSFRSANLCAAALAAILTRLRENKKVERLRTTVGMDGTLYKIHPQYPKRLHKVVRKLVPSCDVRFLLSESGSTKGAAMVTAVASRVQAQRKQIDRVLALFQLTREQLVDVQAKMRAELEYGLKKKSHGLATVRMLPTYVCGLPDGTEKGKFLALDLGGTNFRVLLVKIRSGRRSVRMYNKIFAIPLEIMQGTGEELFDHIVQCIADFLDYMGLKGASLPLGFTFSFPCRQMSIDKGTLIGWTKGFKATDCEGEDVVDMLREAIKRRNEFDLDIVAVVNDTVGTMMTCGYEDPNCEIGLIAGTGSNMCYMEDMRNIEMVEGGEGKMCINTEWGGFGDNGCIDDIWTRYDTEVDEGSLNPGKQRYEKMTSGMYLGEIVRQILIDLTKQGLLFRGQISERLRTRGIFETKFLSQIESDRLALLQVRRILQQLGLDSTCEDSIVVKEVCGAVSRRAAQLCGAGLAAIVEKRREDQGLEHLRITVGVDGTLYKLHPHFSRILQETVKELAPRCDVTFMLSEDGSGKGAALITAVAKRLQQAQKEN
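Assay system: in-house recombinant HK5 (HKDC1) enzyme. Input: HKDC1 at 5 µg/mL. Medium: Tris pH 8.0 buffer with MgCl2, Tween-20, BSA, BME. Dosing: single 20 µM dose. Schedule: 90 min reaction incubation at room temperature, dark. Signal: resazurin-to-resorufin fluorescence via G6PDH and diaphorase coupling, 525/613 nm. Controls: DMSO-enzyme wells negative, buffer-substituted wells positive.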
PfGluPho inh = PfG6PD (Plasmodium falciparum) enzyme inhibition | PfGluPho enzyme, NADPH resazurin-diaphorase fluorescence | inhibition, % at 20 µM | 350,000 tested, 0.78% active | AID 504690;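 active = inhibition reaching at least a set limit at 20 µM in the primary screen, cut at about 59% in these data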;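 note: 0% = DMSO wells with substrate and 100% = DMSO wells lacking glucose-6-phosphate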
Diaph act CS = counter-screen for diaphorase-based assays: diaphorase activators and chemical reducers; Diaphorase/resazurin coupled assay, resorufin fluorescence, 16 min; stronger effect = higher value; 1 = vehicle wells, 0 = NADH-free wells; activation factor at 20 µM; 190,000 tested, 0.005% active; AID 1229;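 active = diaphorase activity raised at least twofold by the compound at 20 µM; inactive = activation factor below 2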
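System – purified diaphorase enzyme from Clostridium kluyveri · Input – enzyme 0.07 U/mL final · Also added – final NADH 0.114 mM, resazurin 0.1 mM · Measured by – fluorescence of resorufin, 544 nm excitation, 590 nm emission · Timing – 16 min enzyme reaction, ambient temperature · Measure – resorufin increase flagging diaphorase activators or reducers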
Diaphorase inh = inhibits diaphorase or chemically oxidizes, flagging diaphorase assay artifacts; diaphorase resazurin-to-resorufin fluorescence, NADH, 16 min; bacterial (C. kluyveri) enzyme, not human; inhibition, % at 20 µM; 190,000 tested, 0.69% active;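 active = primary screen inhibition at 20 µM above a set limit, cut at about 50% in these data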;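 note: plate controls were DMSO with full reaction for no effect and wells lacking NADH for full effect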
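Assay system: diaphorase enzyme from Clostridium kluyveri. Quantity: enzyme working solution with 0.14 U/mL diaphorase. Schedule: reaction incubation of 16 min at room temperature. Technique: resorufin fluorescence, excitation 544 nm, emission 590 nm. Controls: No-NADH positive control and DMSO neutral control.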
PfG6PD confirm = PfG6PD inhibition, single-dose confirmed; 2,400 tested, 34% active; recombinant PfGluPho, NADPH-diaphorase-resazurin fluorescence; inhibition, % at 20 µM; AID 504753; shares compounds with PfGluPho inh;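 active = inhibition of at least 50% at 20 µM in any single replicate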;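 note: 0% = DMSO with substrate and 100% = DMSO lacking glucose-6-phosphate substrate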
Diaph ctr 10uM = diaphorase inhibition or oxidation at 10 uM NADPH; AID 504862; shares compounds with PfGluPho inh; inhibition, % at 20 µM; 820 tested, 39% active; diaphorase-coupled resazurin reduction, fluorescence, NADPH 10 uM;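 active = average inhibition reaching 50% or more with the compound at 20 µM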;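 note: resorufin red fluorescence formed as diaphorase reduces resazurin using NADPH; 0% = DMSO with enzyme and 100% = DMSO without enzyme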
Diaphorase 30uM = inhibits diaphorase or oxidizes, flagging false PfG6PD hits | shares compounds with PfGluPho inh | Diaphorase/resazurin coupled assay, resorufin fluorescence, 30 uM NADPH | inhibition, % at 20 µM | 820 tested, 29% active | AID 504863;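 active = inhibition averaging 50% or more, tested at 20 µM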;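 note: 0% = DMSO with enzyme and 100% = DMSO wells lacking diaphorase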
* hit, by the source's call. Shown are actives, neighbours in structure and some others; about 1.3% of the full set was active somewhere.

Results for O=C(Nc1cccc(S(=O)(=O)Nc2ccccc2F)c1)c1ccc2ccccc2n1 ?
Tb hexokinase: 29.9; G6PDH counter: 1.6; HKDC1 inh: -19.6; PfGluPho inh: 75.5*; Diaph act CS: 0.7; Diaphorase inh: 26.2; PfG6PD confirm: 49.1

Results for COc1cccc2c3cccc(OC)c3c3[nH]cnc3c12 ?
HKDC1 inh: 7.8; PfGluPho inh: 67.8*; PfG6PD confirm: 33.2

Results for COc1ccc(-c2cn3cc(Cl)ccc3n2)cc1OC ?
Tb hexokinase: -20.4; G6PDH counter: 8.9; HKDC1 inh: -2.3; PfGluPho inh: 132.9*; Diaph act CS: 0.9; Diaphorase inh: 7.8; PfG6PD confirm: 76.9*; Diaph ctr 10uM: 61.6*; Diaphorase 30uM: 57.3*

How did O=[N+]([O-])c1ccc2c(c1)-c1ccccc1C2O (stereo not given) do in these assays?
PfGluPho inh: 113.5*; PfG6PD confirm: 97.3*; Diaph ctr 10uM: 37.2; Diaphorase 30uM: 19.0

What do the screens show for `Cc1cccc2cc3c(N)c(C#N)sc3nc12`?
Tb hexokinase: -0.8; G6PDH counter: 5.2; HKDC1 inh: 8.2; PfGluPho inh: 39.8; Diaph act CS: 0.7; Diaphorase inh: 30.8

Results for C=C1C(C(=O)Nc2cccc(OC)c2)C1C(=O)Nc1cccc(OC)c1 (stereo not given) ?
Tb hexokinase: -4.4; G6PDH counter: 5.8; HKDC1 inh: -5.5; PfGluPho inh: 1.7; Diaph act CS: 1; Diaphorase inh: 0.0

Results for Nc1nc(-c2ccc3c(c2)CCCC3)c(CC(=O)O)s1 ?
HKDC1 inh: 8.9; PfGluPho inh: -1.1

Results for Nn1c(SCc2ccccn2)nncc1=O ?
Tb hexokinase: -7.2; G6PDH counter: 1.7; HKDC1 inh: 2.2; PfGluPho inh: -2.4; Diaph act CS: 1; Diaphorase inh: 2.0

How did O=C1c2ccccc2C(=O)c2c1oc(C(F)(F)F)c2C(=O)c1ccccc1 do in these assays?
Tb hexokinase: 1.3; G6PDH counter: 57.4*; HKDC1 inh: 17.2; PfGluPho inh: 74.3*; Diaph act CS: 0.9; Diaphorase inh: 6.0; PfG6PD confirm: 16.2

What do the screens show for `O=C(Nc1ccc(Br)cc1)c1cc2ccccn2n1`?
Tb hexokinase: 0.5; HKDC1 inh: -5.0; PfGluPho inh: 71.2*; PfG6PD confirm: 28.6

Results for Cc1ccc(S(=O)(=O)NCCCNS(C)(=O)=O)cc1 ?
Tb hexokinase: -1.2; G6PDH counter: 6.2; HKDC1 inh: -2.7; PfGluPho inh: -0.9; Diaph act CS: 1; Diaphorase inh: 2.0

How did O=C(CSc1nc2ccc(Cl)cc2[nH]1)NC1CCCc2ccccc21 (stereo not given) do in these assays?
Tb hexokinase: -2.7; G6PDH counter: -9.3; HKDC1 inh: 6.3; PfGluPho inh: 107.2*; Diaph act CS: 0.9; Diaphorase inh: 9.5; PfG6PD confirm: 55.2*; Diaph ctr 10uM: 42.0; Diaphorase 30uM: 34.2

How did COCC(=O)N/N=C/c1c(C)[nH]n(-c2ccccc2)c1=O do in these assays?
Tb hexokinase: -35.0; G6PDH counter: 12.7; HKDC1 inh: -13.1; PfGluPho inh: -22.6; Diaph act CS: 0.6; Diaphorase inh: 37.0

Results for COc1cccc(C(=O)Nc2sc(C(C)C)cc2C(N)=O)c1OC ?
Tb hexokinase: -23.2; HKDC1 inh: -2.6; PfGluPho inh: 97.7*; PfG6PD confirm: 23.2

What do the screens show for `COc1ccc(CNC(=O)c2sc(=S)n(-c3ccc(OC)cc3)c2N)cc1`?
Tb hexokinase: 0.9; G6PDH counter: -1.1; HKDC1 inh: -14.3; PfGluPho inh: 63.2*; Diaph act CS: 0.8; Diaphorase inh: 19.3; PfG6PD confirm: -1.3

Results for COC(=O)c1cc2ccccc2c(-c2c(OC)c(C(=O)OC)cc3ccccc23)c1OC ?
Tb hexokinase: -0.2; G6PDH counter: 5.8; HKDC1 inh: 5.2; PfGluPho inh: 89.3*; Diaph act CS: 0.7; Diaphorase inh: 28.7; PfG6PD confirm: 33.2

Results for O=C(CN1CCN(c2ccc(F)cc2)CC1)Nc1ccc2c(c1)OCCO2 ?
HKDC1 inh: -1.4; PfGluPho inh: -2.3

How did Nc1c(C(=O)NCc2cccnc2)sc(=S)n1-c1ccccc1 do in these assays?
Tb hexokinase: -14.5; G6PDH counter: 1.6; HKDC1 inh: -2.8; PfGluPho inh: 49.4; Diaph act CS: 1; Diaphorase inh: -1.6; PfG6PD confirm: 42.6

How did Cc1ccc(NS(=O)(=O)c2ccc(Br)cc2)nc1 do in these assays?
Tb hexokinase: -10.1; G6PDH counter: 26.3; HKDC1 inh: -5.0; PfGluPho inh: -5.2; Diaph act CS: 0.9; Diaphorase inh: 7.1

How did CCOP(=O)(OCC)c1nc(-c2ccc(C)cc2)oc1NCc1ccccc1 do in these assays?
Tb hexokinase: 21.8; G6PDH counter: -0.9; HKDC1 inh: 16.6; PfGluPho inh: 15.2; Diaph act CS: 0.7; Diaphorase inh: 26.7

How did NC(=O)CN1C(=O)/C(=c2\sc3nc(=O)c(Cc4ccccc4)nn3c2=O)c2ccccc21 do in these assays?
Tb hexokinase: -41.2; HKDC1 inh: -3.8; PfGluPho inh: 62.6*; PfG6PD confirm: -8.4

How did COC(=O)[C@H](C)NC(=O)NCc1ccccc1 do in these assays?
Tb hexokinase: 7.7; HKDC1 inh: -3.3; PfGluPho inh: -7.3

How did CCOc1cc(Cl)c(S(=O)(=O)NCCCn2ccnc2)cc1Cl do in these assays?
HKDC1 inh: -7.9; PfGluPho inh: 33.8

How did Cc1ccc(OCc2n[nH]c(=S)n2N)cc1C do in these assays?
Tb hexokinase: -3.7; G6PDH counter: 7.1; HKDC1 inh: -5.7; PfGluPho inh: 17.1; Diaph act CS: 1; Diaphorase inh: -1.0

How did COc1cc(NCCCn2cnc(C(=O)Nc3ccc(C)c(C)c3)n2)cc(OC)c1OC do in these assays?
HKDC1 inh: 8.2; PfGluPho inh: 73.5*; PfG6PD confirm: 61.4*; Diaph ctr 10uM: -17.0; Diaphorase 30uM: -16.3

Results for COCCOCCn1c(CCCO)nc2ccccc21 ?
Tb hexokinase: 1.7; G6PDH counter: 1.3; HKDC1 inh: -6.5; PfGluPho inh: 7.5; Diaph act CS: 1; Diaphorase inh: 3.8

How did Cc1cc2nc(/C(C#N)=C\c3ccc(-c4ccccc4C(=O)O)o3)[nH]c2cc1C do in these assays?
HKDC1 inh: 11.9; PfGluPho inh: 59.6*; PfG6PD confirm: 46.1
